Experimental data of several laboratories.
Compare with care: the assays were run in different laboratories.
Read-out: cell growth or viability

| SMILES | cell line | assay | conditions | CC50 |
| --- | --- | --- | --- | --- |
| O=c1[nH]c2sc(-c3ccc(Cl)cc3)cc2c(=O)n1O | HFF | MTS | 7 days | > 50 µM |
| NCCNC(=O)CN1C(=O)Cc2c([nH]c3ccc(Br)cc23)-c2ccc(Cl)cc21 | J774 | WST-1 | 24 h | ≥ 100 µM |
| O=c1[nH]c2sc3c(c2c(=O)n1O)CCN(Cc1ccccc1)C3 | HFF | MTS | 7 days | > 50 µM |
| O=C1Cc2c([nH]c3ccc(Br)cc23)-c2ccc(Cl)cc2N1 | J774 | WST-1 | 24 h | > 200 µM |
| Cc1ccc(S(=O)(=O)c2nc(S(=O)(=O)NCc3ccccc3)sc2Cl)cc1 | HFF | ATP luminescence |  | 106 µM |
| Nc1ccn(C[C@@H](CO)OCP(=O)(O)O)c(=O)n1 | HFF | ATP luminescence | 14 days | 60 µM |
| O=S(=O)(c1ccc(Cl)cc1)c1nc(-c2ccccc2)oc1S(=O)(=O)c1ccc(Cl)cc1 | HFF | ATP luminescence |  | 86.2 µM |
| O=c1[nH]c2cc(-c3ccc(Cl)cc3)sc2c(=O)n1O | HFF | MTS | 7 days | > 50 µM |
| CN(C)c1ccc(C(=C2C=CC(=[N+](C)C)C=C2)c2ccc(N(C)C)cc2)cc1 | J774 | ATP luminescence | 72 h | 4.91 µM |
| NCCCCNC(=O)CN1C(=O)Cc2c([nH]c3ccc(Br)cc23)-c2ccc(Cl)cc21 | J774 | WST-1 | 24 h | ≥ 100 µM |
| N#Cc1nc(-c2ccccc2)oc1N1CCCC1CO (stereo not shown) | HFF | ATP luminescence |  | > 150 µM |
| O=c1[nH]c2cc(-c3ccccc3)sc2c(=O)n1O | HFF | MTS | 7 days | > 50 µM |
| CCN(CC)CCNC(=O)CN1C(=O)Cc2c([nH]c3ccc(Br)cc23)-c2ccc(Cl)cc21 | J774 | WST-1 | 24 h | ≤ 10 µM |
